Assay results from ChEMBL document CHEMBL1177641, “Synthesis and anti-hepatitis C virus (HCV) activity of 3'-C-substituted-methyl pyrimidine and purine nucleosides” (Bioorg Med Chem, 2010).

Tests used:
Hepatitis C virus = assay: Antiviral activity against HCV genotype1 infected in human Huh7 cells assessed as reduction of viral replication by steady-Glo luciferase assay; type: functional, organism-based, Hepacivirus hominis; conditions: genotype 1, Huh-7
Summary of the method: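 Huh-5-2 cells (Huh-7 with subgenomic genotype 1 replicon, luc-ubi-neo) seeded 5 × 10³/well in complete DMEM with 500 µg/mL G418; after 24 h at 37 °C, 5% CO₂, medium refreshed with G418 and compounds added from DMSO stock. Four days at 37 °C, then luciferase read by Steady-Glo. EC50 is the concentration halving replication; three repeats, mean ± SD.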

[1] = Cytotoxicity against human Huh7 cells after 3 days by WST-1 assay; type: cell-based, Huh-7
Summary of the method: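 Huh-5-2 cells seeded 5 × 10³/well in complete DMEM with G418. Serial compound dilutions in complete DMEM without G418 added 24 h after seeding. Cells proliferated three days at 37 °C, then cell number determined by WST-1 assay.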

[2] = Selectivity index, ratio of CC50 for human Huh7 cells to EC50 for HCV genotype1; parameters: species or system Huh-7

SMILES | EC50 (Hepatitis C virus) | CC50 at 72 h [1] | Ratio CC50/EC50 [2]
Nc1ncnc2c1ncn2[C@@H]1O[C@H](CO)[C@](O)(CF)[C@H]1O | 15.3 µM | 18.9 µM | 1.2
Nc1ccn([C@@H]2O[C@H](CO)[C@](O)(CF)[C@H]2O)c(=O)n1 |  | > 100 µM | 
CNc1ncnc2c1ncn2[C@@H]1O[C@H](CO)[C@](O)(CO)[C@H]1O | 37.8 µM | 58.8 µM | 1.6
CNc1ncnc2c1ncn2[C@@H]1O[C@H](CO)[C@](O)(CF)[C@H]1O |  | > 100 µM | 
[N-]=[N+]=NC[C@@]1(O)[C@@H](CO)O[C@@H](n2cnc3c(O)ncnc32)[C@@H]1O | > 100 µM | > 100 µM | 

Now from value to compound, other results behind:

EC50 (Hepatitis C virus) | SMILES | CC50 at 72 h [1] | Ratio CC50/EC50 [2]
> 100 µM | [N-]=[N+]=NC[C@@]1(O)[C@@H](CO)O[C@@H](n2ccc(N)nc2=O)[C@@H]1O | > 100 µM | 
0.3 µM | C[C@@]1(O)[C@H](O)[C@@H](CO)O[C@H]1n1cnc2c(N)ncnc21 |  | 
> 100 µM | CNc1ncnc2c1ncn2[C@@H]1O[C@H](CO)[C@](O)(CN=[N+]=[N-])[C@H]1O | > 100 µM | 
18.6 µM | Nc1ncnc2c1ncn2[C@@H]1O[C@H](CO)[C@](O)(CO)[C@H]1O | 37.3 µM | 2
11.8 µM | [N-]=[N+]=NC[C@@]1(O)[C@@H](CO)O[C@@H](n2cnc3c(N)ncnc32)[C@@H]1O | 12.3 µM | 1
